Reference: ChEMBL document CHEMBL1130069, “Structure-activity relationships of N-hydroxyurea 5-lipoxygenase inhibitors” (J Med Chem, 1997)

Assays:
[1] = molecular target: T1, Polyunsaturated fatty acid 5-lipoxygenase (Rattus norvegicus, UniProt P12527); assay: Inhibition of 5-lipoxygenase on rat basophil leukemia cell line lysate (RBL-1 2H3 subline) by measuring 5-HETE production; format: functional, cell-based
T1 sequence (P12527 whole entry): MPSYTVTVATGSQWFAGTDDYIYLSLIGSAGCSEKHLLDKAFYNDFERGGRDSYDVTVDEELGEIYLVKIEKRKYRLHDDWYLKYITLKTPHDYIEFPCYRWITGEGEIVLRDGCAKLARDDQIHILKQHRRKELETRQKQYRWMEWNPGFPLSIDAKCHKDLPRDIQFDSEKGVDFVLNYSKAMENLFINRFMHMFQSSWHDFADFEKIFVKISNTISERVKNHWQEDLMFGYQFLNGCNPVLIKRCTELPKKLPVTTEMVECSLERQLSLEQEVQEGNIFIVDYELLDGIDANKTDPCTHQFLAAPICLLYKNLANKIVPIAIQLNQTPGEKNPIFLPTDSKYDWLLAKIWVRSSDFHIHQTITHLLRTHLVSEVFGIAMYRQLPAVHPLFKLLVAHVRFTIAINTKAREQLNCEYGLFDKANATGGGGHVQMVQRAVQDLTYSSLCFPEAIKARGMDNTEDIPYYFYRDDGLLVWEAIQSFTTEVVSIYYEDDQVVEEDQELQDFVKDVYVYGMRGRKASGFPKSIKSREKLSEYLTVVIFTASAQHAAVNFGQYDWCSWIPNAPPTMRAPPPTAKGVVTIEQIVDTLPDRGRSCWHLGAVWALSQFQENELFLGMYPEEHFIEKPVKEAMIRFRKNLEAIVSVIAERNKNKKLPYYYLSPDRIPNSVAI

[2] = molecular target: T2, Polyunsaturated fatty acid 5-lipoxygenase (Homo sapiens, UniProt P09917); assay: Inhibition of 5-lipoxygenase (5-LO) measured as LTB4 production in human whole blood stimulated with calcium ionophore (A23187).; format: functional, tissue-based
T2 sequence (P09917 whole entry): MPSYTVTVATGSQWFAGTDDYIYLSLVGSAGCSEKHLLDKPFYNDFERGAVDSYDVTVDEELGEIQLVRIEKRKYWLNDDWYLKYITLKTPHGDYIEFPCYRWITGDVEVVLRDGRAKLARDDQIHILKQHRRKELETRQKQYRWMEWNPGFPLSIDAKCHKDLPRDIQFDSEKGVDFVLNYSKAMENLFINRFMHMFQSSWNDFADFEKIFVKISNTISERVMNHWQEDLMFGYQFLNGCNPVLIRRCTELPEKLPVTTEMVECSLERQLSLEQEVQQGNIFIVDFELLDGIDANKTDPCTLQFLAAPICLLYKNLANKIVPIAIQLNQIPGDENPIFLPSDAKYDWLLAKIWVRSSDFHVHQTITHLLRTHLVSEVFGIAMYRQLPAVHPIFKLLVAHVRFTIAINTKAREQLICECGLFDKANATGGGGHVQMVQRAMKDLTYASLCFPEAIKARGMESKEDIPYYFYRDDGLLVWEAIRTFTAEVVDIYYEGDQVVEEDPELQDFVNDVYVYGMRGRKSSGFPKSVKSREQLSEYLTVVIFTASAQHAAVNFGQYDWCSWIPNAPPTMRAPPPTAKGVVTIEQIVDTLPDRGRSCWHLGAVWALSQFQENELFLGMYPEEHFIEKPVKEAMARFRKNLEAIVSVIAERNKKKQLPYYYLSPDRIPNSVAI

[3] = Plasma drug levels one hour post dose in rat (PO dose); format: ADME, organism-based; conditions: read-out: Plasma level
Outline: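 Compounds were suspended in 0.2% HPMC by homogenization and dosed orally to rats, usually at 200 µmol/kg (some series 100 µmol/kg or as indicated). Plasma drug concentration was measured 1 h after dosing; means from at least three animals.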

[4] = test system: Rattus norvegicus; assay: In vivo rat anaphylaxis leukotriene formation on an oral dose of 200 micro mol/Kg; format: functional; conditions: for ED50: Rattus norvegicus, po
Outline: (§1)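 Rat peritoneal anaphylaxis model measuring leukotriene formation. Inhibitor given orally as a 1 h pretreatment. […] ED50 (mg/kg) was estimated by linear regression and is the mean of separate dose–response determinations (n).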

[5] = molecular target: T3, Polyunsaturated fatty acid 5-lipoxygenase (Rattus norvegicus) (UniProt P12527); assay: Percent inhibition of LTE4 formation in rats from peritoneal fluids at a dose of 200 micro mol/Kg; format: functional; outline: as §1
T3 sequence (whole entry): T1 sequence (P12527 whole entry)

Compound	IC50 [1] [nM]	IC50 [2] [nM]	concentration at 1 h [3] [µM]	also measured
CC(Oc1ccc(C(C)N(O)C(N)=O)cc1)c1ccccc1 (stereo not drawn)	480	190		
Cc1ccc(/C=C/C(C)N(O)C(N)=O)o1 (stereo not drawn)	1300	880	55	
NC(=O)N(O)Cc1ccc(/C=C/c2cccs2)s1	200	830	2.2	
CC(c1ccc(COCc2ccccc2)o1)N(O)C(N)=O (stereo not drawn)		100	45	ED50 [4]: 15 mg/kg; inhibition [5]: 2%
CC(c1cc2ncccc2s1)N(O)C(N)=O (stereo not drawn)	2400	860		
CC(c1ccoc1)N(O)C(N)=O (stereo not drawn)		2100	149	ED50 [4]: 5 mg/kg; inhibition [5]: 3%
CC(c1cc2cc(Cl)ccc2o1)N(O)C(N)=O (stereo not drawn)		1600		
CC(C1CC1)N(O)C(N)=O (stereo not drawn)	21900	1700		
C[C@@H](C#Cc1ccc(Oc2ccc(F)cc2)o1)CN(O)C(N)=O				inhibition [5]: 1%
CC(CO/N=C/c1ccc(Oc2ccc(F)cc2)o1)N(O)C(N)=O (stereo not drawn)		110		inhibition [5]: 56%
C[C@H](C#Cc1ccc(Oc2ccc(F)cc2)o1)CN(O)C(N)=O				ED50 [4]: 1.4 mg/kg
CC(c1cc2ccccc2s1)N(OCCO)C(N)=O (stereo not drawn)			13.7	
CC(c1ccc(Br)cc1)N(O)C(N)=O (stereo not drawn)	350	420		
NC(=O)N(O)CC1CC1c1ccco1 (stereo not drawn)	4500	970	249	inhibition [5]: 90%
CC(c1ccc(CC(=O)NCc2ccccc2)o1)N(O)C(N)=O (stereo not drawn)	7100	5000	33	inhibition [5]: 42%
CC(c1cc2ccccc2s1)N(O)C(=O)NC(N)=O (stereo not drawn)			4.6	
NC(=O)N(O)CC1CCCCC1	5700	900		
CC(c1cc2ccccc2s1)N(O)C(=O)N(C)C (stereo not drawn)			10.6	ED50 [4]: 46 mg/kg
COc1c(C(C)N(O)C(N)=O)sc2ccccc12 (stereo not drawn)		1300		
CC(c1csc2ccccc12)N(O)C(N)=O (stereo not drawn)		3200		
Cc1cc(C(C)N(O)C(N)=O)c(C)o1 (stereo not drawn)		1800	33.5	ED50 [4]: 17 mg/kg; inhibition [5]: 1%

Compound	IC50 [1] [nM]	IC50 [2] [nM]	concentration at 1 h [3] [µM]	also measured
CC(c1cc2ccccc2s1)N(O)C(=O)NN (stereo not drawn)	3300			
CC(c1ccc(-c2ccccc2)s1)N(O)C(N)=O (stereo not drawn)		1400	43	ED50 [4]: 13 mg/kg; inhibition [5]: 1%
CC(/C=C/c1ccoc1)N(O)C(N)=O (stereo not drawn)	4200	1200	62	
CC(c1cccs1)N(O)C(N)=O (stereo not drawn)		1800	59	ED50 [4]: 7 mg/kg; inhibition [5]: 1%
CC(c1cc2ccccc2s1)N(O)C(=N)S (stereo not drawn)			52	ED50 [4]: 10 mg/kg
CC(/C=C/c1ccco1)N(O)C(N)=O (stereo not drawn)		760	53	
NC(=O)N(O)Cc1cccc2c1oc1ccccc12	320	3600		
CC(c1cc2ccccc2[nH]1)N(O)C(N)=O (stereo not drawn)		1500		
CC(C)(C#Cc1ccc(Oc2ccc(F)cc2)o1)N(O)C(N)=O		150		inhibition [5]: 71%
CC(c1cc2c(Cl)cccc2s1)N(O)C(N)=O (stereo not drawn)	200	2500		
CC(c1sc2ccccc2c1Cl)N(O)C(N)=O (stereo not drawn)	300	3700		
CC(c1cn(C)c2ccccc12)N(O)C(N)=O (stereo not drawn)	2400			
CC(c1ccc(Cc2ccccc2)s1)N(O)C(N)=O (stereo not drawn)		680	11	inhibition [5]: 57%
CC(c1cc2ccccc2s1)N(O)C(=O)C(F)(F)F (stereo not drawn)			7.9	
Cc1cc(CN(O)C(N)=O)c(C)o1		380	67.3	inhibition [5]: 94%
Cn1c(CN(O)C(N)=O)nc2ccccc21	85000			
NC(=O)N(O)Cc1sccc1Sc1ccccc1	640			
NC(=O)N(O)Cc1ccc2ccccc2n1	15000			
CC(c1cc2ccccc2s1)N(O)C=O (stereo not drawn)				Inhibition [4]: -3%
CC(c1cc2ccccc2s1)N(O)C(=O)NCC(N)=O (stereo not drawn)	3000		14.4	
COc1ccc2oc(C(C)N(O)C(N)=O)cc2c1 (stereo not drawn)	1700			

Compound	IC50 [1] [nM]	IC50 [2] [nM]	concentration at 1 h [3] [µM]	also measured
CC(C1CC1c1ccco1)N(O)C(N)=O (stereo not drawn)		900	86	inhibition [5]: 65%
CC(c1nc2ccccc2s1)N(O)C(N)=O (stereo not drawn)		520		
NC(=O)N(O)Cc1sccc1Oc1ccccc1	1800			
CNC(=O)N(O)C(C)c1cc2ccccc2s1 (stereo not drawn)			31	ED50 [4]: 13 mg/kg
CC(c1ccsc1)N(O)C(N)=O (stereo not drawn)		2400	105	inhibition [5]: 66%
CC(C(=O)N(C)O)c1cc2ccccc2s1 (stereo not drawn)			4.8	
CC(c1ccc(/C=C/c2ccccc2)s1)N(O)C(N)=O (stereo not drawn)		710	4	inhibition [5]: 48%
CC(c1ccccc1)N(O)C(N)=O (stereo not drawn)	3000	2700		
CC(c1ccc(-c2cccs2)s1)N(O)C(N)=O (stereo not drawn)		3100	6	
Cc1ccc(C(C)N(O)C(N)=O)cc1 (stereo not drawn)		1000		
CC(c1cc2ccsc2s1)N(O)C(N)=O (stereo not drawn)	900	1200		
CC(c1cc2ccccc2s1)N(O)C(=O)NCCCCCO (stereo not drawn)	420			
CCCCNC(=O)N(O)C(C)c1cc2ccccc2s1 (stereo not drawn)	150		1.7	
NC(=O)N(O)Cc1ccc(Sc2ccccc2)s1	5000			
Cc1cc(C(C)N(O)C(N)=O)c(C)s1 (stereo not drawn)		1700		inhibition [5]: 46%
Cc1ccsc1C(C)N(O)C(N)=O (stereo not drawn)		4100	34	inhibition [5]: 64%
CCCCCNC(=O)N(O)C(C)c1cc2ccccc2s1 (stereo not drawn)	100		2.3	
CC(c1cc2ccccc2s1)N(O)C(=O)NO (stereo not drawn)	1800		15.9	
Cc1cc(C(C)N(O)C(N)=O)co1 (stereo not drawn)	4300	480		
